This sample holds only a part of the variants without activity.
B1: tRNA (parent)
chain: GUUCCGUUGGCGUAAUGGUAACGCGUCUCCCUCCUAAGGAGAAGACUGCGGGUUCGAGUCCCGUACGGAACG

Variants of: B1
Experiment: yeast fitness relative to wild type (ratio to wild type); higher = fitter; tRNA-Arg(CCU), competitive growth, 37 C, YPD
In short: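 Variants of the tRNA-Arg(CCU) gene, chemically synthesised with a 3% per-site mutation rate at 69 sites, were placed at the native genomic locus in Saccharomyces cerevisiae. The pooled strains were competed in YPD at 37°C for 24 hours in six parallel replicates. Gene amplicons from the start population and from each end population were read by 100-nucleotide paired-end sequencing. Darwinian fitness relative to wild type came from changes in genotype frequencies; genotypes needed ≥ 100 starting reads, and estimates < 0.5 were set to 0.5.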

Variant	yeast fitness
GUUCCGUUGGCGUAAUGGUAACGGGACUCCUUCCUAAGGAGAAGCCUGCGGGUUCGAGUCCCGUACGGUACG [C24G U26A C31U A45C A69U]	≤ 0.5
GUUCCGUUGGCGUAAUGGUAACGUGUCUCCCUCCUAAGGAGACGACUGCGGGUUCGCGUCCCGUACGGAACG [C24U A43C A57C]	≤ 0.5
GUUCCGUUGGCGUAAUGGUAACGUGUCUCCCUCCUAGGAAGAAGACUCCGGGUUCGAGUCCCGUACGGCACG [C24U A37G G39A G48C A69C]	≤ 0.5
GUUCCGUUGGCGUAAUGGUAACGUGUCUCCCUCCUAAGGAGUAGACUGCGGAUUCGAGUCCCGUACGGAACG [C24U A42U G52A]	0.563
GUUCCGUUGGCGUAAUGGUAACGUGUCUCCCUCCUAAGGAGGAGACUGCGGGUUCGAGUCCCGUACGGAACG [C24U A42G]	0.956
GUUCCGUUGGCGUAAUGGUAACGUGUCUCCCUCCUAAGGAGUAGACUGCGGGUUCGAGUCCCGUACGGAACG [C24U A42U]	0.875
GUUCCGUUGGCGUAAUGGUAACGUGUCUCCCUCCUACGCAGAGGACUGCGGGUUCGAGUCCCGUACGGAACG [C24U A37C G39C A43G]	≤ 0.5
GUUCCGUUGGCGUAAUGGUAACGUGUCUCCCUCCUGAGGAGAAGACUGCGGGUUCGAGUCACGUACGGAACG [C24U A36G C61A]	≤ 0.5
GUUCCGUUGGCGUAAUGGUAACGUGUCUCCCUCCUGAGGAGAAGACUGCGGGUUCGAGUCUCGUACGGAACG [C24U A36G C61U]	0.655
GUUCCGUUGGCGUAAUGGUAACGUGUCUCCCUCCUCAGGAGAUGACUGCGGGUUCGAGUCCCGUACGGAACG [C24U A36C A43U]	0.578
GUUCCGUUGGCGUAAUGGUAACGGGUCUCCCUCCUAAGGAGAAGACGGCGGGUUCGAGUCCCGUACGGAACG [C24G U47G]	≤ 0.5
GUUCCGUUGGCGUAAUGGUAACGGGUCUCCCUCCUAAGGAGAAGACAGCGGGUUCGAGUCCCGUACGGAACG [C24G U47A]	0.57
GUUCCGUUGGCGUAAUGGUAACGGGUCUCCCUCCUAAGGAGAAGACCGCGGGUUCGAGUCCCGUACGGAACG [C24G U47C]	0.688
GUUCCGUUGGCGUAAUGGUAACGUGUCUCCCUCCUAGGAAGAAGACUCCGGGUUCGAGUCCCGUACGUAACG [C24U A37G G39A G48C G68U]	≤ 0.5
GUUCCGUUGGCGUAAUGGUAACGUGUCUCCCUCCUAUGGACAAGACUGCGGGUUCGAGUCCCGUACGGACCG [C24U A37U G41C A70C]	≤ 0.5
GUUCCGUUGGCGUAAUGGUAACGGGCCUCCCACCUCAGGAGAAGACUGGGCGUUCGAGUCCCGUAUGAAACG [C24G U26C U32A A36C C49G G51C C66U G68A]	≤ 0.5
GUUCCGUUGGCGUAAUGGUAACGGGUCUCCCUCCUAAGGAGAAGACCGCGGGUUCGAGUCCCGUACGCACCG [C24G U47C G68C A70C]	≤ 0.5
GUUCCGUUGGCGUAAUGGUAACGGGCCUCCUUCCUAAGGAGAAGACUGCGGGUCCGAGUCCCGUACGGAACG [C24G U26C C31U U54C]	0.934
GUUCCGUUGGCGUAAUGGUAACGUGUCUCCCUCCUAAGGGGAAGAAUGCGGGUUCGAGUCCCGUACGGAACG [C24U A40G C46A]	0.723

Variant	yeast fitness
GUUCCGUUGGCGUAAUGGUAACGGGGCUCCCUCAUCAGGAGAAGACUGCGGGUUCGAGUCCCGUACGGAACG [C24G U26G C34A A36C]	≤ 0.5
GUUCCGUUGGCGUAAUGGUAACGGGUCUCCCUCCUAAGGAGAAGACUGCGGGUUCGAGUCCCGAACGGAACG [C24G U64A]	0.631
GUUCCGUUGGCGUAAUGGUAACGGGUCUCCCUCCUAAGGAGAAGACUGCGGGUUCGAGUCCCGCACGGAACG [C24G U64C]	0.567
GUUCCGUUGGCGUAAUGGUAACGGGUCUCCCUCCGAAGGAGAAGCCUGCGGGUUCGAGUCCCGUACGGAACG [C24G U35G A45C]	≤ 0.5
GUUCCGUUGGCGUAAUGGUAACGUGUCUCCCUCCUAAGGGGAAGACUGCGGGUUCGACUCCCGUACGGAACG [C24U A40G G58C]	0.579
GUUCCGUUGGCGUAAUGGUAACGGGUCUCCCACCUAAGGAGCAGACUGCGGGUUCGAGUCCCGUUCGGAACG [C24G U32A A42C A65U]	≤ 0.5
GUUCCGUUGGCGUAAUGGUAACGUGUCUCCCUCCUCAGGAGAAGACUGCGGGUUCGAGUCCCGUACGGAACG [C24U A36C]	0.716
GUUCCGUUGGCGUAAUGGUAACGUGUCUCCCUCCUUAGGAGAAGACUGCGGGUUCGAGUCCCGUACGGAACG [C24U A36U]	0.592
GUUCCGUUGGCGUAAUGGUAACGUGUCUCCCUCCUGAGGAGAAGACUGCGGGUUCGAGUCCCGUACGGAACG [C24U A36G]	0.88
GUUCCGUUGGCGUAAUGGUAACGGGUCUCCCUCCCAAGGAGAAGACUGUGGGUUCGAGUCGCGUACGGAACG [C24G U35C C49U C61G]	0.54
GUUCCGUUGGCGUAAUGGUAACGGGUCUCCCUCCUAAGGAGAAGACAGCGGGUUGGAGUCCCGUACGGAACG [C24G U47A C55G]	0.847
GUUCCGUUGGCGUAAUGGUAACGGGUCUCCCUCCUAAGGAGAAGACUGCGGGGUCGAGUACCGUACGGAACG [C24G U53G C60A]	≤ 0.5
GUUCCGUUGGCGUAAUGGUAACGUGUCUCCCUCCUCAGGAGAAGACUGCGGGCUCGAGUCCCGUACGGAACG [C24U A36C U53C]	≤ 0.5
GUUCCGUUGGCGUAAUGGUAACGUGUCUCCCUCCUACGGAGAAGACUGCGGGUUCGAAUCCCGUACGGAACG [C24U A37C G58A]	0.513
GUUCCGUUGGCGUAAUGGUAACGGGUCUCCCUCCUAAGGAGAAGACUGCGGGUUCGAGCCCCGUACGGAACG [C24G U59C]	0.65
GUUCCGUUGGCGUAAUGGUAACGGGUCUCCCCCCUAAGGAGAAGACUGCGGGUUCGAGUCCCGUACGGAACG [C24G U32C]	0.599
GUUCCGUUGGCGUAAUGGUAACGUGUCUCCCUCCUAAGGUGAAGACUGCGGGUUUGAGACCCGUACGGAACG [C24U A40U C55U U59A]	0.548
GUUCCGUUGGCGUAAUGGUAACGGGCCUCCCUCCUAGGGAGAAGACUGCGGGUGCGAGUCGCGUACGGAACG [C24G U26C A37G U54G C61G]	0.51

— the RNAGym collection of RNA variant scans (doi:10.1126/science.aae0568)
